Source: ChEMBL document CHEMBL3232844, “Synthesis and structure activity relationships of schweinfurthin indoles” (2014)

Key:
Type in all cases: functional
[1] = test system: TK-10; assay: Cytotoxicity against human TK10 cells
Outline: (§1)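 Cell line run as part of the 60-cell-line screening panel; growth inhibition was reported as a GI50 for each line.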

[2] = test system: PC-3; assay: Cytotoxicity against human PC3 cells
Outline: (§2)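 Tested in a 60-cell-line human tumor panel screen; the read-out is growth inhibition, reported as GI50 for each cell line.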

[3] = test system: SF-268; assay: Cytotoxicity against human SF268 cells; outline: as §2
[4] = test system: HL-60(TB); assay: Cytotoxicity against human HL-60(TB) cells
Outline: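 Tested within the NCI 60-cell-line screen, with GI50 as the read-out. Values are the average of two independent experiments. The lowest concentration tested was 10 nM.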

[5] = test system: SF-539; assay: Cytotoxicity against human SF539 cells; outline: as §2
[6] = test system: K562; assay: Cytotoxicity against human K562 cells; outline: as §2
[7] = test system: SK-MEL-2; assay: Cytotoxicity against human SK-MEL-2 cells; outline: as §2
[8] = test system: IGROV-1; assay: Cytotoxicity against human IGROV1 cells; outline: as §2
[9] = test system: RXF 393; assay: Cytotoxicity against human RXF393 cells; outline: as §2
[10] = test system: HT-29; assay: Cytotoxicity against human HT-29 cells; outline: as §2
[11] = Cytotoxicity against human UACC257 cells; outline: as §1
[12] = test system: MDA-MB-435; assay: Cytotoxicity against human MDA-MB-435 cells; outline: as §2
[13] = test system: SK-OV-3; assay: Cytotoxicity against human SKOV3 cells; outline: as §2
[14] = test system: BT-549; assay: Cytotoxicity against human BT549 cells; outline: as §2
[15] = test system: MOLT-4; assay: Cytotoxicity against human MOLT4 cells; outline: as §2
[16] = test system: CCRF-CEM; assay: Cytotoxicity against human CCRF-CEM cells
[17] = test system: KM12; assay: Cytotoxicity against human KM12 cells; outline: as §2
[18] = Cytotoxicity against human OVCAR3 cells; outline: as §2
[19] = Cytotoxicity against human HCT15 cells; outline: as §2
[20] = test system: COLO 205; assay: Cytotoxicity against human COLO205 cells; outline: as §2
[21] = Cytotoxicity against human UACC62 cells; outline: as §1
[22] = test system: NCI-H460; assay: Cytotoxicity against human NCI-H460 cells; outline: as §2
[23] = test system: HCC 2998; assay: Cytotoxicity against human HCC2998 cells; outline: as §2
[24] = test system: HOP-62; assay: Cytotoxicity against human HOP62 cells; outline: as §2
[25] = test system: SNB-75; assay: Cytotoxicity against human SNB75 cells; outline: as §1
[26] = test system: MCF7; assay: Cytotoxicity against human MCF7 cells; outline: as §2
[27] = test system: LOX IMVI; assay: Cytotoxicity against human LOXIMVI cells; outline: as §2
[28] = test system: HCT-116; assay: Cytotoxicity against human HCT116 cells; outline: as §2
[29] = test system: MDA-MB-231; assay: Cytotoxicity against human MDA-MB-231 cells; outline: as §2
[30] = test system: DU-145; assay: Cytotoxicity against human DU145 cells; outline: as §2
[31] = test system: NCI-H226; assay: Cytotoxicity against human NCI-H226 cells; outline: as §2
[32] = test system: SK-MEL-5; assay: Cytotoxicity against human SK-MEL-5 cells; outline: as §2
[33] = test system: M14; assay: Cytotoxicity against human M14 cells; outline: as §2
[34] = test system: 786-0; assay: Cytotoxicity against human 786-0 cells; outline: as §2
[35] = test system: SF-295; assay: Cytotoxicity against human SF295 cells; outline: as §2
[36] = test system: T47D; assay: Cytotoxicity against human T47D cells; outline: as §1
[37] = Cytotoxicity against human OVCAR4 cells; outline: as §2
[38] = test system: MDA-MB-468; assay: Cytotoxicity against human MDA-MB-468 cells; outline: as §2
[39] = Cytotoxicity against human OVCAR8 cells; outline: as §2
[40] = test system: CAKI-1; assay: Cytotoxicity against human Caki1 cells; outline: as §2
[41] = test system: SR; assay: Cytotoxicity against human SR cells; outline: as §1
[42] = Cytotoxicity against human NCI-ADR-RES cells; outline: as §2
[43] = test system: NCI-H23; assay: Cytotoxicity against human NCI-H23 cells; outline: as §2
[44] = read-out: pLC50 (the source's name) (converted)

For `COc1cc(/C=C/c2cc(OC)c3c(C/C=C(\C)CCC=C(C)C)c[nH]c3c2)cc2c1O[C@]1(C)CC[C@@H](O)C(C)(C)[C@H]1C2`, the GI50 [1] was 4.27 µM, the LC50 [1] was > 100 µM and the TGI ([1]; read-out: pTGI (converted)) was 46.8 µM. For the same molecule, the GI50 [2] was 0.447 µM, the LC50 [2] was > 100 µM and the TGI ([2]; read-out: pTGI (converted)) was 17.8 µM. The GI50 [3] was 1.41 µM, the CC50 [3, 44] was 52.5 µM and the TGI ([3]; read-out: pTGI (converted)) was 15.8 µM. The GI50 [4] was 0.363 µM, the CC50 [4, 44] was > 100 µM and the TGI ([4]; read-out: pTGI (converted)) was 10.5 µM. For the same molecule, the GI50 [5] was 0.148 µM, the CC50 [5, 44] was 5.37 µM and the TGI ([5]; read-out: pTGI (converted)) was 0.871 µM. For the same molecule, the GI50 [6] was 0.427 µM, the CC50 [6, 44] was > 100 µM and the TGI ([6]; read-out: pTGI (converted)) was 3.89 µM. It also gave a GI50 [7] of 1 µM, a CC50 [7, 44] of 63.1 µM and a TGI ([7]; read-out: pTGI (converted)) of 9.77 µM. It also gave a GI50 [8] of 3.8 µM, a CC50 [8, 44] of 91.2 µM and a TGI ([8]; read-out: pTGI (converted)) of 24 µM. The GI50 [9] was 0.055 µM, the LC50 [9] was 1 µM and the TGI ([9]; read-out: pTGI (converted)) was 0.251 µM. For the same molecule, the GI50 [10] was 0.447 µM, the CC50 [10, 44] was > 100 µM and the TGI ([10]; read-out: pTGI (converted)) was 2.75 µM. For the same molecule, the GI50 ([11]; UACC-257) was 5.75 µM, the CC50 ([11]; UACC-257, read-out: pLC50 (the source's name) (converted)) was 81.3 µM and the TGI ([11]; UACC-257, read-out: pTGI (converted)) was 25.7 µM. The GI50 [12] was 1.62 µM, the CC50 [12, 44] was > 100 µM and the TGI ([12]; read-out: pTGI (converted)) was 17.4 µM. The GI50 [13] was 1.23 µM, the LC50 [13] was > 100 µM and the TGI ([13]; read-out: pTGI (converted)) was 13.8 µM. The GI50 [14] was 0.589 µM, the CC50 [14, 44] was 64.6 µM and the TGI ([14]; read-out: pTGI (converted)) was 17.8 µM. For the same molecule, the GI50 [15] was 0.251 µM, the CC50 [15, 44] was > 100 µM and the TGI ([15]; read-out: pTGI (converted)) was 0.851 µM. For the same molecule, the GI50 [16] was 0.295 µM, the CC50 [16, 44] was > 100 µM and the GI50 [17] was 0.562 µM. The CC50 [17, 44] was 5.13 µM, the TGI ([17]; read-out: pTGI (converted)) was 1.95 µM and the GI50 ([18]; OVCAR-3) was 5.5 µM. The CC50 ([18]; OVCAR-3, read-out: pLC50 (the source's name) (converted)) was 47.9 µM, the TGI ([18]; OVCAR-3, read-out: pTGI (converted)) was 20 µM and the GI50 ([19]; HCT-15) was 1.82 µM. For the same molecule, the CC50 ([19]; HCT-15, read-out: pLC50 (the source's name) (converted)) was 66.1 µM, the TGI ([19]; HCT-15, read-out: pTGI (converted)) was 11.5 µM and the GI50 [20] was 1.02 µM. For the same molecule, the CC50 [20, 44] was 6.03 µM, the TGI ([20]; read-out: pTGI (converted)) was 2.45 µM and the GI50 ([21]; UACC-62) was 0.309 µM. The CC50 ([21]; UACC-62, read-out: pLC50 (the source's name) (converted)) was 7.76 µM, the TGI ([21]; UACC-62, read-out: pTGI (converted)) was 1.48 µM and the GI50 [22] was 1.17 µM. The CC50 [22, 44] was 43.7 µM, the TGI ([22]; read-out: pTGI (converted)) was 9.12 µM and the GI50 [23] was 11.5 µM. For the same molecule, the CC50 [23, 44] was 57.5 µM, the TGI ([23]; read-out: pTGI (converted)) was 25.7 µM and the GI50 [24] was 1.07 µM. The CC50 [24, 44] was 22.4 µM, the TGI ([24]; read-out: pTGI (converted)) was 4.79 µM and the GI50 [25] was 0.145 µM. It also gave a CC50 [25, 44] of 40.7 µM, a TGI ([25]; read-out: pTGI (converted)) of 0.692 µM and a GI50 [26] of 1.02 µM. It also gave an LC50 [26] of 12.6 µM, a TGI ([26]; read-out: pTGI (converted)) of 3.39 µM and a GI50 [27] of 1 µM. It also gave a CC50 [27, 44] of 7.59 µM, a TGI ([27]; read-out: pTGI (converted)) of 2.75 µM and a GI50 [28] of 0.933 µM. It also gave a CC50 [28, 44] of 43.7 µM, a TGI ([28]; read-out: pTGI (converted)) of 12.9 µM and a GI50 [29] of 1.41 µM. It also gave an LC50 [29] of 66.1 µM, a TGI ([29]; read-out: pTGI (converted)) of 12.9 µM and a GI50 [30] of 3.8 µM. For the same molecule, the LC50 (50% lethal concentration) [30] was 45.7 µM, the TGI ([30]; read-out: pTGI (converted)) was 19.1 µM and the GI50 [31] was 8.32 µM. For the same molecule, the CC50 [31, 44] was 61.7 µM, the TGI ([31]; read-out: pTGI (converted)) was 24.5 µM and the GI50 [32] was 0.525 µM. The CC50 [32, 44] was 4.37 µM, the TGI ([32]; read-out: pTGI (converted)) was 1.86 µM and the GI50 [33] was 1.17 µM. The CC50 [33, 44] was 8.51 µM, the TGI ([33]; read-out: pTGI (converted)) was 3.16 µM and the GI50 [34] was 0.195 µM. It also gave an LC50 (concentration killing 50% of cells) [34] of 56.2 µM, a TGI ([34]; read-out: pTGI (converted)) of 1.86 µM and a GI50 ([35]; read-out: GI50) of 0.2 µM. For the same molecule, the GI50 ([35]; read-out: pGI50 (converted)) was 0.204 µM, the TGI ([35]; read-out: pTGI (converted)) was 0.575 µM and the GI50 [36] was 7.24 µM. The CC50 [36, 44] was > 100 µM, the TGI ([36]; read-out: pTGI (converted)) was 34.7 µM and the GI50 ([37]; OVCAR-4) was 2.57 µM. For the same molecule, the CC50 ([37]; OVCAR-4, read-out: pLC50 (the source's name) (converted)) was > 100 µM, the TGI ([37]; OVCAR-4, read-out: pTGI (converted)) was 70.8 µM and the GI50 [38] was 1.32 µM. It also gave an LC50 [38] of 33.1 µM, a TGI ([38]; read-out: pTGI (converted)) of 8.51 µM and a GI50 ([39]; OVCAR-8) of 12.6 µM. For the same molecule, the CC50 ([39]; OVCAR-8, read-out: pLC50 (the source's name) (converted)) was > 100 µM, the TGI ([39]; OVCAR-8, read-out: pTGI (converted)) was 36.3 µM and the GI50 [40] was 0.603 µM. The LC50 [40] was > 100 µM, the TGI ([40]; read-out: pTGI (converted)) was 3.89 µM and the GI50 [41] was 0.245 µM. For the same molecule, the CC50 [41, 44] was > 100 µM, the TGI ([41]; read-out: pTGI (converted)) was 1.48 µM and the GI50 [42] was 14.8 µM. For the same molecule, the CC50 [42, 44] was > 100 µM, the TGI ([42]; read-out: pTGI (converted)) was > 100 µM and the GI50 [43] was 2.34 µM. For the same molecule, the CC50 [43, 44] was 66.1 µM and the TGI ([43]; read-out: pTGI (converted)) was 16.6 µM.
